Here are results for 32 compounds from ChEMBL document CHEMBL1136967, “High-affinity, non-nucleotide-derived competitive antagonists of platelet P2Y12 receptors” (J Med Chem, 2009).

For orientation: LD50 means the dose at which mortality reaches 50%. High values mean lower toxicity, low ones greater toxicity. A word on the inhibition: it is the percentage by which the read-out fell short of the control. A higher inhibition goes with a response far below the control. In general, Ki refers to a measure of affinity in units of concentration, obtained from inhibition or displacement. The low end stands for a stronger hold on the target, the high end for a looser hold on the target. What is called EC50 is the concentration needed to bring the measured effect to its halfway point. High values mean a need for much substance, low ones an effect from little substance. Usually Kb stands for the equilibrium dissociation constant of an antagonist, usually derived from a functional assay. In general, pKb refers to the negative decadic logarithm of the Kb, by convention in mol/L.

A short description of series [1]: Toxicity in po dosed rat. The class given is organism-based. Particulars: in vivo.
The target of series [2] is T1, P2Y purinoceptor 12 (Homo sapiens, UniProt Q9H244). Description: Displacement of [3H]PSB0413 from human platelet P2Y12 receptor at 10 uM. A digest of the protocol: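 Human platelet membranes (100 µg protein) incubated with 5 nM [3H]PSB-0413 and test compound at 10 µM in 50 mM Tris-HCl pH 7.4 for 1 h at rt, then filtered over GF/B. Nonspecific binding defined with 1 mM ADP; result expressed as % inhibition of radioligand binding.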
T1 sequence (Q9H244 whole entry): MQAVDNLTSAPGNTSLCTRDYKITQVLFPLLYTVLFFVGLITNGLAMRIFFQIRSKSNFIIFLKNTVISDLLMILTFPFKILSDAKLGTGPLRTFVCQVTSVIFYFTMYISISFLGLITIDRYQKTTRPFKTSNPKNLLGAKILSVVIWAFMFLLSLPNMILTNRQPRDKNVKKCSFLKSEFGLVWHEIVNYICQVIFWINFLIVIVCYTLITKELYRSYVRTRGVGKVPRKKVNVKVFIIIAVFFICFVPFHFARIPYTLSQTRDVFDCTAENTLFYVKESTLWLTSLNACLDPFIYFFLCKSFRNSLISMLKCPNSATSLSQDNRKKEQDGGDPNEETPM

Series [3] deals with T1, P2Y purinoceptor 12. Description: Displacement of [3H]PSB0413 from human platelet P2Y12 receptor. A digest of the protocol: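 Membranes from outdated human blood-bank platelets (4-5 days post-donation), washed, centrifuged, homogenized, stored at -80 °C. 100 µg protein incubated with 5 nM [³H]PSB-0413 in 50 mM Tris-HCl pH 7.4 for 1 h at rt, then filtered over GF/B. Nonspecific binding with 1 mM ADP. Screen at 10 µM. Ki from curves of 6-7 concentrations over 3 log units. At least three experiments in triplicate.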
Background: Loss of bound radioactivity is the signal in a displacement assay; it reports binding, not function.

Series [4] in a line: Cytotoxicity against human 1321N1 cells at 0.1 uM after 72 hrs to 144 hrs by MTT assay. The class given is functional. The essentials:
(§1)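 1321N1 astrocytoma and 1539 melanoma cells grown in DMEM with 10% FCS and penicillin/streptomycin at 37 °C, 5% CO2. Seeded at 2000 cells/well for 24 h, then medium replaced and compound added from 10 mM DMSO stocks (final DMSO 1%). Incubation 72-144 h, then MTT (5 mg/mL stock) for 1 h. Formazan dissolved in DMSO, A570 read against 690 nm reference. Viability relative to 1% DMSO wells; triplicates, 3-8 experiments.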
In general terms: Formazan colour is commonly taken as a measure of viable cells.

The nature of series [5]: Cytotoxicity against human 1321N1 cells at 1 uM after 72 hrs to 144 hrs by MTT assay. The class given is functional. The essentials:
as §1

Series [6] is described as follows: Cytotoxicity against human 1539 cells at 100 uM after 72 hrs to 144 hrs by MTT assay. The class given is functional. A digest of the protocol:
as §1

The nature of series [7]: Cytotoxicity against human 1539 cells at 1 uM after 72 hrs to 144 hrs by MTT assay. The class given is functional. A digest of the protocol: as §1
Series [8] can be described thus: Cytotoxicity against human 1539 cells at 0.1 uM after 72 hrs to 144 hrs by MTT assay. The series is classed as functional. A digest of the protocol:
as §1

Series [9] is described as follows: Cytotoxicity against human 1321N1 cells at 100 uM after 72 hrs to 144 hrs by MTT assay. The series is classed as functional. A digest of the protocol:
as §1

Series [10] is described as follows: Cytotoxicity against human 1539 cells after 72 hrs to 144 hrs by MTT assay. The series is classed as functional, cell-based. The essentials: (§2)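 Cells grown in DMEM with 10% fetal calf serum, penicillin and streptomycin at 37 °C, 5% CO₂. Seeded at 2000 cells/well, 24 h, then medium renewed and compounds added (DMSO stocks; final DMSO 1%) at 0.1, 1 and 100 µM, or full dose-inhibition curves. Exposure 72-144 h. MTT 1 h, crystals dissolved in DMSO, absorbance 570 nm (reference 690 nm). Viability relative to 1% DMSO wells. Triplicates, 3-8 experiments.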

A short description of series [11]: Cytotoxicity against human 1321N1 cells after 72 hrs to 144 hrs by MTT assay. The class given is functional, cell-based. The essentials:
as §2

Series [12] addresses T1, P2Y purinoceptor 12. As to the kind of experiment: Antagonist activity at P2Y12 receptor expressed in human astrocytoma cells assessed as right shift of concentration response curve. The series is classed as functional, cell-based.
For series [13], the species on record is Homo sapiens. As to the kind of experiment: Selectivity for human platelet P2Y12 receptor over human P2Y1 receptor.
For series [14], the species on record is Homo sapiens. As to the kind of experiment: Selectivity for human platelet P2Y12 receptor over human P2Y4 receptor.
For series [15], the species on record is Homo sapiens. As to the kind of experiment: Selectivity for human platelet P2Y12 receptor over human P2X2 receptor.
For series [16], the species on record is Homo sapiens. As to the kind of experiment: Selectivity for human platelet P2Y12 receptor over human P2X4 receptor.
The species entered for series [17] is Homo sapiens. As to the kind of experiment: Selectivity for human platelet P2Y12 receptor over human P2Y2 receptor.

As for `Nc1ccc(-c2ccc(N)c3c2C(=O)c2ccccc2C3=O)c2c1C(=O)c1ccccc1C2=O`, the LD50 in series [1] is > 5000 mg/kg.

The compound `O=C1c2c(O)cccc2C([C@@H]2O[C@H](CO)[C@@H](O)[C@H](O)[C@H]2O)c2cc(CO)cc(O)c21` (some centres undefined) [ALOIN] displayed an inhibition in [2] of 2%. For the same compound, the inhibitory constant (Ki) in series [3] is > 10 µM.

With `Cc1cc(O)c2c(c1)C(=O)c1cc(O)cc(O)c1C2=O` [EMODIN], in series [2], the inhibition is 5%. The Ki in [3] was > 10 µM.

With `COc1cc(O)c2c(c1)C(=O)c1cc(C)cc(O)c1C2=O` [PHYSCION], the inhibition in series [2] was determined as 7%. Moreover, the Ki in series [3] was > 10 µM.

Take `O=C1c2cccc(O)c2C(=O)c2c(O)cc(CO)cc21` [ALOE-EMODIN]: the inhibition in series [2] was 2%. The Ki in series [3] was > 10 µM.

As to `Nc1c(S(=O)(=O)O)cc(Nc2ccc(O)cc2)c2c1C(=O)c1ccccc1C2=O`, in [2], the inhibition is 50%. Besides, affinity in series [3] was put at a Ki of 10 µM.

In series [2], `COC(=O)c1cc(O)c2c(c1)C(=O)c1cccc(O)c1C2=O` [RHEIN METHYLESTER] displayed an inhibition of 2%. Besides, in series [3], the Ki was > 10 µM.

As for `Cc1cc(C)c(Nc2cc(S(=O)(=O)O)c(N)c3c2C(=O)c2ccccc2C3=O)c(C)c1` [ACID BLUE 129], the inhibition in [2] amounted to 30%. Moreover, the Ki in series [3] was > 10 µM.

`CC(=O)Nc1ccc(Nc2cc(S(=O)(=O)O)c(N)c3c2C(=O)c2ccccc2C3=O)cc1` gave an inhibition in series [2] of 4%. Besides, in [3], the inhibitory constant (Ki) is > 10 µM.

`Nc1c(S(=O)(=O)O)cc(Nc2ccccc2O)c2c1C(=O)c1ccccc1C2=O` yielded an inhibition in series [2] of 45%. Moreover, the Ki in series [3] stood at 10 µM.

`Nc1c(S(=O)(=O)[O-])cc(Nc2cccc3ccccc23)c2c1C(=O)c1ccccc1C2=O.[Na+]` showed an inhibition in series [2] of 25%. Besides, the Activity came out at 114% in series [4]; 126% in series [5]; 89% in series [6]; 95% in series [7]; 96% in series [8]; 116% in [9]. The Ki in series [3] was > 10 µM.

As for `Nc1c(S(=O)(=O)O)cc(Nc2ccc(Nc3ccccc3)c(C(=O)O)c2)c2c1C(=O)c1ccccc1C2=O`, the affinity in series [3] corresponds to a Ki of 0.021 µM.

As to `COc1ccc(CCNc2cc(S(=O)(=O)O)c(N)c3c2C(=O)c2ccccc2C3=O)cc1OC`, in series [2], the inhibition came out at 23%. Moreover, in [3], the inhibition constant Ki was > 10 µM.

Consider `Nc1c(S(=O)(=O)O)cc(NCCc2ccccc2)c2c1C(=O)c1ccccc1C2=O`, for which, in [2], the inhibition was 16%. Moreover, the Ki in series [3] was > 10 µM.

As to `O=c1[nH]cc(F)c(=O)[nH]1` [FLUOROURACIL], the EC50 turned out to be 5.71 µM in series [10] and 53.2 µM in series [11].

Compound `CN(C)[C@@H]1C(O)=C(C(N)=O)C(=O)[C@@]2(O)C(O)=C3C(=O)c4c(O)ccc(Cl)c4[C@@](C)(O)[C@H]3C[C@@H]12` [CHLORTETRACYCLINE] had an inhibition in series [2] of 6%. Moreover, in series [3], the inhibition constant Ki was > 10 µM.

With `CN(C)[C@@H]1C(O)=C(C(N)=O)C(=O)[C@@]2(O)C(O)=C3C(=O)c4c(O)cccc4[C@@](C)(O)[C@H]3C[C@@H]12` [TETRACYCLINE], the inhibition in series [2] came out at 2%. In addition, in series [3], the Ki was > 10 µM.

Regarding `Cc1cc(O)c2c(c1)C(=O)c1cc(O[C@@H]3OC[C@](O)(CO)[C@H]3O)cc(O)c1C2=O` [FRANGULIN B], in [2], the inhibition was 4%. Also, in series [3], the Ki was > 10 µM.

In the case of `Nc1c(S(=O)(=O)O)cc(Nc2cccc([N+](=O)[O-])c2)c2c1C(=O)c1ccccc1C2=O`, in series [2], the inhibition amounted to 17%. The Ki in series [3] is > 10 µM.

Compound `Cc1cc(C)c(Nc2cc(S(=O)(=O)O)c(N)c3c2C(=O)c2ccccc2C3=O)c(C)c1N` had an inhibition in series [2] of 35%. In addition, the Ki in [3] is > 10 µM.

In turn, `Cc1cc(O)c2c(c1)C(=O)c1cc(O[C@@H]3O[C@@H](C)[C@H](O)[C@@H](O)[C@H]3O)cc(O)c1C2=O` [FRANGULIN A] showed an inhibition in [2] of 4%. In addition, in series [3], the Ki is > 10 µM.

`Cc1cc(O)c2c(c1)Cc1cc(O)cc(O)c1C2=O` [EMODIN ANTHRONE] came in with an inhibition in series [2] of 1%. The Ki in series [3] is > 10 µM.

On to `Nc1c(S(=O)(=O)O)cc(Nc2ccc(Nc3ccccc3)c(S(=O)(=O)O)c2)c2c1C(=O)c1ccccc1C2=O`, for which, in series [12], the antagonist equilibrium constant (Kb) turned out to be 0.0004 µM and the pKb stood at 9.4.

`COc1cccc2c1C(=O)c1c(O)c3c(c(O)c1C2=O)C[C@@](O)(C(=O)CO)C[C@@H]3O[C@H]1C[C@H](N)[C@H](O)[C@H](C)O1` [DOXORUBICIN] displayed an inhibition in series [2] of 7%. In [3], the Ki was > 10 µM.

Consider `Nc1c(S(=O)(=O)[O-])cc(Nc2ccc(Cl)cc2)c2c1C(=O)c1ccccc1C2=O.[Na+]`, for which the Activity in series [4] worked out at 117%; in series [5], 116%; in series [6], 129%; in series [7], 95%; in [8], 99%; in [9], 120%.

`Nc1c(S(=O)(=O)O)cc(NCc2ccccc2)c2c1C(=O)c1ccccc1C2=O` had an inhibition in series [2] of 11%. Further, the Ki in series [3] is > 10 µM.

`Nc1c(S(=O)(=O)O)cc(Nc2ccc(Nc3ncccn3)c(S(=O)(=O)O)c2)c2c1C(=O)c1ccccc1C2=O`: the fold change (FC) in series [13], in series [14], in [15], in series [16] and in [17] was 100 each time.

As for `Nc1ccccc1Nc1cc(S(=O)(=O)O)c(N)c2c1C(=O)c1ccccc1C2=O`, the inhibition in series [2] worked out at 37%. Besides, the Ki in [3] is > 10 µM.

For the compound `O=C1c2c(O)ccc(O)c2C(=O)c2c(NCCNCCO)ccc(NCCNCCO)c21` [MITOXANTRONE], in series [3], the Ki was > 10 µM.

On to `Nc1ccc(Nc2cc(S(=O)(=O)O)c(N)c3c2C(=O)c2ccccc2C3=O)cc1`, for which the inhibition in [2] is 30%. Further, the Ki in series [3] was > 10 µM.

In series [2], `Cc1cc(O)c2c(c1)C(=O)c1cccc(O)c1C2=O` [CHRYSOPHANOL] yielded an inhibition of 13%. Further, the Ki in series [3] was > 10 µM.

With `Nc1c(S(=O)(=O)O)cc(Nc2ccc(Nc3ncccn3)cc2)c2c1C(=O)c1ccccc1C2=O`, the inhibition in series [2] worked out at 57%. In [3], the Ki was 10 µM.
